Each structure is given as a SMILES string. Converted amounts (≈) assume the structure as drawn.

One assay has as its system NIH3T3. In words: Cytotoxicity against mouse NIH3T3 cells after 24 hrs by MTT assay. The settings on record: NIH3T3, 24 h. Format: cell-based. A digest of the protocol:
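NIH/3T3 cells grown in DMEM with 10% fetal calf serum, penicillin and streptomycin at 37 °C, 5% CO2. Plated at 5 × 10⁴ cells/ml, preincubated 24 h, then exposed to compounds (DMSO stocks diluted in medium, final DMSO <0.6%) for 24 h. MTT 0.5 mg/ml final, 4 h, 37 °C; formazan dissolved in DMSO, absorbance 540 nm. Triplicate wells; IC50 = concentration halving absorbance versus control.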

In assay [1] the test system is Mycobacterium tuberculosis. As to the kind of experiment: Antitubercular activity against Mycobacterium tuberculosis H37Rv ATCC 27294 by microplate alamar blue assay. The format is functional.
The subject of assay [2] is Mycobacterium tuberculosis. In words: Antitubercular activity against Mycobacterium tuberculosis H37Rv ATCC 27294 at 6.25 ug/ml by microplate alamar blue assay. The format is functional. In a few lines:
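Single-concentration primary screen at 6.25 against H37Rv in BACTEC 12B medium by Microplate Alamar Blue Assay, with results read as percent inhibition on a BACTEC 460 radiometric system. Positive BACTEC culture (GI ≥500) or McFarland No. 1 suspension was inoculated into drug vials and incubated at 37 °C with daily reads. Once the control GI reached ≥30, the daily ΔGI of drug and control vials was compared.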

Compound `C/C(=N\Nc1nc(-c2ccc3c(c2)CCC3)cs1)c1ccccc1` yielded an IC50 in the assay on NIH3T3 of 200 mg/L (≈ 600 µM).
In assay [1], `CO[C@H]1/C=C/O[C@@]2(C)Oc3c(C)c(O)c4c(O)c(c(/C=N/N5CCN(C)CC5)c(O)c4c3C2=O)NC(=O)/C(C)=C\C=C\[C@H](C)[C@H](O)[C@@H](C)[C@@H](O)[C@@H](C)[C@H](OC(C)=O)[C@@H]1C` [RIFAMPIN] yielded an MIC of 0.25 mg/L (≈ 0.304 µM). The same compound had an inhibition at 6.25 µg/mL in assay [2] of 98%.
`COc1ccc(/C(C)=N/Nc2nc(-c3ccc4c(c3)CCC4)cs2)cc1` showed an IC50 with NIH3T3 of 180 mg/L (≈ 495 µM).
With `C/C(=N\Nc1nc(-c2ccc3c(c2)CCC3)cs1)c1ccc(C)cc1`, in the assay with NIH3T3, the midpoint of inhibition, the IC50, lay at 49 mg/L (≈ 141 µM).
Still for that read-out and setting: then `C/C(=N\Nc1nc(-c2ccc3c(c2)CCC3)cs1)c1ccc(Cl)c(Cl)c1`, with 110 mg/L (≈ 273 µM); and `C/C(=N\Nc1nc(-c2ccc3c(c2)CCC3)cs1)c1ccc(Cl)cc1`, with 120 mg/L (≈ 326 µM); and `C/C(=N\Nc1nc(-c2ccc3c(c2)CCC3)cs1)c1ccc([N+](=O)[O-])cc1`, with 90 mg/L (≈ 238 µM).

These data come from ChEMBL document CHEMBL1156675, “Synthesis and antituberculosis activity of new thiazolylhydrazone derivatives” (Eur J Med Chem, 2008).
